Compound activity: PubChem BioAssay, Broad Institute
Many of the other results were omitted from the sample, so hits are more common in it than they were.
T cruzi growth-1 – blocks T. cruzi growth in NIH3T3 culture | AID 624255 | 5.9% of 77,000 active | inhibition, % at 8.34 µM | T. cruzi beta-gal in NIH3T3, GalScreen luminescence, 90 h;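 active means mean inhibition above about 93%, with at least 55% of replicates each passing it, limit read from the data, passing the limit was not always enough; inconclusive means only one of those two conditions holds; inactive means neither condition holds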
IDH1 R132H inh – inhibitors of human IDH1 R132H; IDH1 R132H reductase, diaphorase/resazurin fluorescence, 60 min; inhibition, % at 10 µM; 0.18% of 70,000 active; in the data active means inhibition above about 34%; inconclusive means no clear call, values can overlap the other calls; inactive means below about 11%
Target sequence (O75874 whole entry R132H): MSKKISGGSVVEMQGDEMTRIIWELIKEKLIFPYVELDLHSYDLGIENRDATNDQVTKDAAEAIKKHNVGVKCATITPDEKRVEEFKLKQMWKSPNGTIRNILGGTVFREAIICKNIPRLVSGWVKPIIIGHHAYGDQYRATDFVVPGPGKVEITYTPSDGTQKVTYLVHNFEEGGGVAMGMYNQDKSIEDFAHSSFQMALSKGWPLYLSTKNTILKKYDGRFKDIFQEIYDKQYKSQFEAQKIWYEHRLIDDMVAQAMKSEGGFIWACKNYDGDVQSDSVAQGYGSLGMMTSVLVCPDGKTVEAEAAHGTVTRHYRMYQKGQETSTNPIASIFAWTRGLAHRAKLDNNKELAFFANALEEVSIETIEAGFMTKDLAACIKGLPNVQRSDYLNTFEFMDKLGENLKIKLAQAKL
KDM4C inh – inhibitors of human demethylase GASC-1 KDM4C; GST-KDM4C 2-372, H3K9me3 peptide, LANCE TR-FRET; inhibition, % at 12.5 µM; 0.15% of 96,000 active; AID 720574;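 active means mean replicate inhibition above about 25%, with at least 55% of replicates also reaching it, limit read from the data, passing the limit was not always enough; inconclusive means only one of those two conditions met; inactive means neither condition met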
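System – N-terminal GST-fused human GASC-1 (KDM4C) fragment, residues 2-372 · Input – enzyme final amount 10 nM · Technique – LANCE TR-FRET, Eu antibody, ULight-streptavidin, EDTA, ex 340 nm, em 618/671 nm · Medium – HEPES buffer, pH 7.5, plus ascorbate · Incubation – enzyme reaction 30 min, then detection 60 min, both room temperature · Reagent – H3K9me3 peptide with Fe(II)/2OG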
T cruzi growth-2 – blocks T. cruzi growth in NIH3T3 host cells; AID 651739; T. cruzi beta-gal in NIH3T3, GalScreen luminescence, 90 h; inhibition, % at 8.35 µM; shares compounds with T cruzi growth-1; 72% of 5,600 active;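 active means mean replicate inhibition above about 95% and at least 55% of replicates individually reaching it, limit read from the data; inconclusive means only one of the two criteria is met; inactive means neither criterion is met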
T cruzi growth-3 – Trypanosoma cruzi proliferation inhibition; shares compounds with T cruzi growth-1; T. cruzi beta-gal in NIH3T3, GalScreen luminescence, 90 h; inhibition, % at 2.09 µM; 21% of 5,600 active;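 active means mean inhibition above about 95%, with at least 55% of replicates also reaching it, limit read from the data; inconclusive means meets just one of the two conditions; inactive means meets neither condition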
NIH3T3 tox – NIH/3T3 (mouse) viability loss; NIH/3T3 viability, CellTiter-Glo ATP luminescence, 90 h; cytotoxicity (signal decrease), % at 8.35 µM; 14% of 5,600 active; shares compounds with T cruzi growth-1;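 active means mean signal decrease across replicates above about 35% based on untreated-well scatter, with enough replicates individually passing, limit read from the data; inconclusive means no rule stated though some were filed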
NIH3T3 tox 2 – kills mouse NIH/3T3 fibroblasts; shares compounds with T cruzi growth-1; NIH/3T3 viability, CellTiter-Glo ATP luminescence, 90 h; inhibition, % at 24.9 µM; 56% of 5,600 active;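 active means mean loss of cell viability signal at or above a set limit, and enough replicates individually reaching it; inconclusive means meets only the mean limit or only the replicate share; inactive means meets neither condition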
Hits are given with their value; n = inactive; u = inconclusive; x = no result given; ! = not active in a repeat.

SMILES	T cruzi growth-1	IDH1 R132H inh	KDM4C inh	T cruzi growth-2	T cruzi growth-3	NIH3T3 tox	NIH3T3 tox 2
Cc1ccc(-c2ccc([C@@H]3[C@H](CO)N4CCCCN(C(=O)c5ccncc5)C[C@@H]34)cc2)cc1	n	x	n	x	x	x	x
CC(C)(O)C#Cc1ccc([C@@H]2[C@@H](CO)N3CCCCN(C(=O)c4cccc(F)c4)C[C@H]23)cc1	120.1	x	n	n	n	n	n
C[C@@H]1CN([C@@H](C)CO)C(=O)c2cc(C3=CCCC3)cnc2O[C@@H]1CN(C)C(=O)Nc1ccc(C(F)(F)F)cc1	u	n	n	108	n	u	104
C[C@H](CO)N1C[C@H](C)[C@H](CN(C)C(=O)C2CCCCC2)Oc2cc(C3=CCCCC3)ccc2S1(=O)=O	116	x	n	102	n	n	107
OC[C@H]1[C@@H](c2ccc(C#CC3CC3)cc2)[C@H]2CN(CCC(F)(F)F)CCCCN21	n	x	x	x	x	x	x
COc1ccc(NC(=O)N(C)C[C@@H]2Oc3ccc(NC(=O)CCC(F)(F)F)cc3C(=O)N([C@H](C)CO)C[C@@H]2C)cc1	n	n	n	x	x	x	x
C[C@H]1CN([C@@H](C)CO)C(=O)c2cc(C#Cc3ccccn3)cnc2O[C@@H]1CN(C)Cc1ccccc1	121!	n	n	107	n	n	n
C[C@@H]1CCCCO[C@@H](CN(C)C(=O)Nc2ccc3c(c2)OCO3)[C@@H](C)CN([C@H](C)CO)C(=O)c2cc(NC(=O)Nc3cccc4ccccc34)ccc2O1	n	x	n	x	x	x	x
Cc1ccc(S(=O)(=O)N(C)C[C@@H]2OCCCC[C@H](C)Oc3ccc(NC(=O)Nc4ccc(F)cc4)cc3C(=O)N([C@H](C)CO)C[C@H]2C)cc1	x	n	x	x	x	x	x
COc1ccc(-c2cnc3c(c2)C(=O)N([C@@H](C)CO)C[C@H](C)[C@@H](CN(C)S(=O)(=O)c2ccc(OC)cc2)O3)cc1	105	n	n	104	n	n	u
CC(=O)Nc1ccc(NC(=O)CN(c2cccc(C(F)(F)F)c2)S(C)(=O)=O)cc1	x	n	x	x	x	x	x
C[C@@H]1CN([C@H](C)CO)C(=O)c2cc(NC(=O)Nc3ccc(C(F)(F)F)cc3)ccc2O[C@@H](C)CCCCO[C@H]1CN(C)Cc1ccc2c(c1)OCO2	u	n	n	u	103.5	n	104.1
CC(C)CC#Cc1ccc2c(c1)O[C@H](CN(C)C(=O)Cc1ccncc1)[C@@H](C)CN([C@H](C)CO)S2(=O)=O	u	n	n	100.7	n	n	n
COc1ccc(S(=O)(=O)Nc2ccc3c(c2)C(=O)N([C@@H](C)CO)C[C@@H](C)[C@H](CN(C)S(=O)(=O)c2ccc(OC)cc2)OCCCC[C@@H](C)O3)cc1	u	x	n	107.9	n	n	n
COc1ccc2c3c([nH]c2c1)[C@H](CO)N(CC1CC1)CC31CCN(C(=O)c2ccccc2F)CC1	x	x	n	x	x	x	x
C[C@H]1CN([C@@H](C)CO)C(=O)c2cc(-c3cccnc3)cnc2O[C@H]1CN(C)C(=O)Cc1cccnc1	n	n	n	x	x	x	x
C[C@H](CO)N1C[C@H](C)[C@H](CN(C)C(=O)CCC(F)(F)F)OCc2cn(nn2)CCCC1=O	n	x	n	x	x	x	x
O=S(=O)(c1ccc(F)cc1)N1CCCCN2[C@H](CO)[C@H](c3ccc(-c4ccccc4F)cc3)[C@H]2C1	n	x	x	x	x	x	x
Cc1ccccc1S(=O)(=O)N1CC(=O)N2[C@@H](CO)[C@H](c3ccc(C#CC4CC4)cc3)[C@@H]2C1	x	x	n	x	x	x	x
COc1ccc(NC(=O)Nc2ccc3c(c2)CC(=O)N([C@@H](C)CO)C[C@@H](C)[C@H](CN(C)S(=O)(=O)c2ccc(F)cc2)O3)cc1	n	n	n	x	x	x	x
C/C=C(\C)C(=O)O[C@@H]1C(C)=C2[C@H]3OC(=O)[C@](C)(O)[C@]3(O)[C@H](OC(=O)C(C)CC)C[C@@](C)(OC(C)=O)[C@@H]2[C@H]1OC(=O)CCCCCCC (stereo partly specified)	x	n	x	x	x	x	x
C[C@H](O)C#Cc1ccc2c(c1)O[C@@H](CN(C)Cc1ccc(-c3ccccc3)cc1)[C@@H](C)CN([C@H](C)CO)S2(=O)=O	n	x	n	x	x	x	x
Cc1noc(C)c1NC(=O)Nc1ccc2c(c1)C(=O)N(C)[C@H]1CC[C@@H](CC(=O)N[C@H]3CCN(Cc4ccccc4)C3)O[C@H]1CO2	117	x	n	n	n	n	n
C[C@H]1O[C@@H](O[C@H]2CC[C@@]3(C)C(CC[C@]4(C)C3CC=C3C5CC(C)(C)CC[C@]5(C(=O)O)CC[C@]34C(=O)O)C2(C)C)[C@H](O)[C@@H](O)[C@@H]1O (stereo partly specified)	x	n	x	x	x	x	x
C[C@H](C(=O)N(C)C[C@@H]1OCc2ccccc2-c2ccccc2C(=O)N([C@H](C)CO)C[C@@H]1C)c1ccccc1	n	n	n	x	x	x	x
SMILES	T cruzi growth-1	IDH1 R132H inh	KDM4C inh	T cruzi growth-2	T cruzi growth-3	NIH3T3 tox	NIH3T3 tox 2
C[C@@H]1CN([C@H](C)CO)C(=O)CCCn2cc(nn2)CO[C@H]1CN(C)C(=O)Nc1ccccc1	n	x	n	x	x	x	x
C[C@H](CO)N1C[C@H](C)[C@H](CN(C)Cc2ccc(C(=O)Nc3ccccc3N)cc2)Oc2c(NS(=O)(=O)c3ccc(Cl)cc3)cccc2C1=O	x	n	n	x	x	x	x
C[C@@H]1CCCCO[C@@H](CN(C)S(=O)(=O)c2cccs2)[C@@H](C)CN([C@H](C)CO)C(=O)c2cc(NS(=O)(=O)c3cn(C)cn3)ccc2O1	x	n	n	x	x	x	x
COCC(=O)N1C[C@@H](C)[C@H](OC)CN(C)C(=O)c2cc(NC(=O)NC(C)C)ccc2OC[C@H]1C	n	n	n	x	x	x	x
C[C@@H]1CCCCO[C@@H](CN(C)C(=O)NC2CCCCC2)[C@@H](C)CN([C@@H](C)CO)C(=O)c2cc(NS(=O)(=O)c3ccc(Cl)cc3)ccc2O1	98.6	n	n	103.3	n	n	n
C[C@H]1CN([C@@H](C)CO)C(=O)c2cc(C#Cc3ccccn3)cnc2O[C@H]1CN(C)Cc1ccncc1	n	n	n	x	x	x	x
C[C@@H]1CN([C@@H](C)CO)C(=O)c2cc(NC(=O)C3CCCCC3)ccc2O[C@@H]1CN(C)S(=O)(=O)c1cn(C)cn1	n	n	n	x	x	x	x
C[C@@H]1CN([C@H](C)CO)S(=O)(=O)c2ccc(C#Cc3ccccc3F)cc2O[C@H]1CN(C)C(=O)Cc1ccncc1	x	x	n	x	x	x	x
C[C@@H]1CN([C@@H](C)CO)C(=O)c2cc(NS(=O)(=O)c3ccccc3)ccc2O[C@@H](C)CCCCO[C@@H]1CN(C)C(=O)Nc1ccc(C(F)(F)F)cc1	u	x	n	104	n	n	43
CO[C@H]1CN(C)C(=O)c2ccc(NC(=O)C3CC3)cc2OC[C@@H](C)N(C(=O)c2ccccc2)C[C@@H]1C	x	n	n	x	x	x	x
N#Cc1ccc(NC(=O)C2CCCCC2C(=O)O)cc1 (stereo unspecified)	x	n	x	x	x	x	x
COc1ccccc1-c1ccc2c(c1)O[C@@H](CN(C)CC1CCCC1)[C@H](C)CN([C@@H](C)CO)S2(=O)=O	126.3	n	n	101.2	99.7	42.2	102.5
CN(C)C(=O)c1cccc(-c2ccc([C@H]3[C@@H](CO)N4CCCCN(C(=O)C5CCC5)C[C@H]34)cc2)c1	u	x	n	106.6	n	n	n
